Results: ChEMBL document CHEMBL4261600 (Eur J Med Chem, 2018)

Experiments:
MV4-11 = assay: Antiproliferative activity against human MV4-11 cells after 72 hrs by Celltiter-Glo assay; assay type: functional; details: MV4-11, 72 h
How it was run: (§1)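 Cells seeded at 3000/well in 96-well plates, exposed to serially diluted compound for 72 h at 37 °C, 5% CO2. Viability read by CellTiter-Glo luminescence and normalized to DMSO control. GI50 derived from curve fit, mean of three independent measurements. Culture media: DMEM/10% FBS for adherent lines; IMDM for MV4-11 and MEC-1/2; RPMI 1640 for suspension lines and CHL.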

MOLM-13 = assay: Antiproliferative activity against human MOLM13 cells after 72 hrs by Celltiter-Glo assay; assay type: functional; details: MOLM-13, 72 h; how it was run: as §1
[1] = AUC (0 to infinity) in Sprague-Dawley rat at 20 mg/kg, po by LC-MS/MS analysis; assay type: ADME, organism-based; set-up: dose 20 mg/kg, route oral, time infinity; details: in vivo
How it was run: (§2)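 Non-compartmental PK. Male SD rats 190-210 g, mice and beagle dogs acclimatized one week, fasted 12 h with water, split into iv and po groups (mice 48, rats 6, dogs 6). iv 3/3/2 mg/kg (mice/rats/dogs); po 10/20/10 mg/kg; vehicle DMSO in 5% glucose water. Blood at 2 or 5 to 720 min; plasma protein-precipitated with methanol, caffeine internal standard, LC-MS/MS.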

Canis familiaris = assay: AUC (0 to infinity) in beagle dog at 10 mg/kg, po by LC-MS/MS analysis; assay type: ADME, organism-based, Canis lupus familiaris; set-up: dose 10 mg/kg, time infinity, route oral; details: in vivo; how it was run: as §2
[2] = test system: Tyrosine-protein kinase ABL1 (Homo sapiens), P00519 [T315I]; assay: Binding affinity to human non-phosphorylated ABL1 T315I mutant (S229 to K512 residues) expressed in mammalian expression system assessed as remaining unbound target protein level at 1000 nM by Kinomescan method relative to control
How it was run: (§3)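 KINOMEscan competition-binding profiling across the panel of 468 kinases and mutants, with inhibitor tested at 1 μM. Binding is expressed as percent of control, with DMSO as the reference control.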

[3] = target: Cyclin-dependent kinase 11A (Homo sapiens) (UniProt Q9UQ88); assay: Binding affinity to wild-type human partial length CDC2L2 (D391 to K730 residues) expressed in bacterial expression system assessed as remaining unbound target protein level at 1000 nM by Kinomescan method relative to control
How it was run: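 Profiled in a KINOMEscan binding panel with the inhibitor at a single concentration of 1 μM. Binding to each kinase was read out as percent of control, relative to a DMSO control. Strong binders were defined as those with a percent control value below 1.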

[4] = target: Epidermal growth factor receptor (Homo sapiens) (UniProt P00533); assay: Binding affinity to wild-type human partial length EGFR (R669 to V1011 residues) expressed in bacterial expression system assessed as remaining unbound target protein level at 1000 nM by Kinomescan method relative to control
[5] = test system: Epidermal growth factor receptor (Homo sapiens), P00533 [L858R,T790M]; assay: Binding affinity to human partial length EGFR L858R/T790M double mutant (R669 to V1011 residues) expressed in mammalian expression system assessed as remaining unbound target protein level at 1000 nM by Kinomescan method relative to control; how it was run: as §3
[6] = target: Glycogen synthase kinase-3 alpha (Homo sapiens) (UniProt P49840); assay: Binding affinity to wild-type human full length GSK3A (M1 to S483 residues) expressed in bacterial expression system assessed as remaining unbound target protein level at 1000 nM by Kinomescan method relative to control
How it was run: (§4)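 KINOMEscan competition binding profile across a panel of 468 kinases and mutants, with the inhibitor tested at a single concentration of 1 μM. Binding is reported as percent of control, meaning signal relative to a DMSO control.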

[7] = target: Mast/stem cell growth factor receptor Kit (Homo sapiens) (UniProt P10721); assay: Binding affinity to wild-type human partial length autoinhibited KIT (Y545 to D952 residues) expressed in mammalian expression system assessed as remaining unbound target protein level at 1000 nM by Kinomescan method relative to control
[8] = target: Tyrosine-protein kinase Lck (Homo sapiens) (UniProt P06239); assay: Binding affinity to wild-type human partial length LCK (R207 to P509 residues) expressed in bacterial expression system assessed as remaining unbound target protein level at 1000 nM by Kinomescan method relative to control
How it was run: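 KINOMEscan binding panel of 468 kinases/mutants. Inhibitor was tested at a single concentration of 1 μM. Binding is reported as percent of control, defined relative to a DMSO control.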

[9] = target: Myosin-IIIb (Homo sapiens) (UniProt Q8WXR4); assay: Binding affinity to wild-type human partial length MYO3B (M1 to D357 residues) expressed in bacterial expression system assessed as remaining unbound target protein level at 1000 nM by Kinomescan method relative to control
[10] = target: Serine/threonine-protein kinase Nek10 (Homo sapiens) (UniProt Q6ZWH5); assay: Binding affinity to wild-type human partial length NEK10 (L488 to R809 residues) expressed in mammalian expression system assessed as remaining unbound target protein level at 1000 nM by Kinomescan method relative to control
[11] = target: Cyclin-dependent kinase 17 (Homo sapiens) (UniProt Q00537); assay: Binding affinity to wild-type human full length PCTK2 (M1 to F523 residues) expressed in bacterial expression system assessed as remaining unbound target protein level at 1000 nM by Kinomescan method relative to control; how it was run: as §4
[12] = target: Phosphatidylinositol 4-phosphate 3-kinase C2 domain-containing subunit beta (Homo sapiens) (UniProt O00750); assay: Binding affinity to wild-type human partial length PIK3C2B (M1 to L1634 residues) expressed in mammalian expression system assessed as remaining unbound target protein level at 1000 nM by Kinomescan method relative to control
[13] = test system: Phosphatidylinositol 4,5-bisphosphate 3-kinase catalytic subunit alpha isoform (Homo sapiens), P42336 [E545K]; assay: Binding affinity to human partial length PIK3CA E545K mutant (R108 to N1068 residues) expressed in mammalian expression system assessed as remaining unbound target protein level at 1000 nM by Kinomescan method relative to control; how it was run: as §3
[14] = target: Protein kinase C eta type (Homo sapiens) (UniProt P24723); assay: Binding affinity to wild-type human partial length PRKCH (S324 to P683 residues) expressed in bacterial expression system assessed as remaining unbound target protein level at 1000 nM by Kinomescan method relative to control
[15] = target: Serine/threonine-protein kinase Sgk3 (Homo sapiens) (UniProt Q96BR1); assay: Binding affinity to wild-type human partial length SGK3 (M119 to L496 residues) expressed in mammalian expression system assessed as remaining unbound target protein level at 1000 nM by Kinomescan method relative to control
[16] = target: SRSF protein kinase 1 (Homo sapiens) (UniProt Q96SB4); assay: Binding affinity to wild-type human full length SRPK1 (M1 to S655 residues) expressed in bacterial expression system assessed as remaining unbound target protein level at 1000 nM by Kinomescan method relative to control; how it was run: as §4
[17] = target: Testis-specific serine/threonine-protein kinase 1 (Homo sapiens) (UniProt Q9BXA7); assay: Binding affinity to wild-type human full length TSSK1B (M1 to Q367 residues) expressed in bacterial expression system assessed as remaining unbound target protein level at 1000 nM by Kinomescan method relative to control; how it was run: as §4

Glycogen synthase kinase-3 alpha (Homo sapiens), sequence (P49840 2-483 limits assumed): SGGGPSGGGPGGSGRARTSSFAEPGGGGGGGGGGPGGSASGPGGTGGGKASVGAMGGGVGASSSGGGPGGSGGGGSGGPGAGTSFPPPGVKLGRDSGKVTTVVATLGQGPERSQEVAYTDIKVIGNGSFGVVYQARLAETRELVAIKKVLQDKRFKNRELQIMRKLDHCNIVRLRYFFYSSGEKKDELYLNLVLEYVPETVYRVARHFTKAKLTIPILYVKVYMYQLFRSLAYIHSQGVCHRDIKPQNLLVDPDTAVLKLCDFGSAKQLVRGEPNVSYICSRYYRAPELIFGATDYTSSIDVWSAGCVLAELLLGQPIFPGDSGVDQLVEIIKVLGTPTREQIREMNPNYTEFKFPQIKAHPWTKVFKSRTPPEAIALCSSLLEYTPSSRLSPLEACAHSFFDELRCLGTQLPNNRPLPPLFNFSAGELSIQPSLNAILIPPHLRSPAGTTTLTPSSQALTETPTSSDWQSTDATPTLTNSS
Protein kinase C eta type (Homo sapiens), sequence (P24723 whole entry, the tested form may be a part): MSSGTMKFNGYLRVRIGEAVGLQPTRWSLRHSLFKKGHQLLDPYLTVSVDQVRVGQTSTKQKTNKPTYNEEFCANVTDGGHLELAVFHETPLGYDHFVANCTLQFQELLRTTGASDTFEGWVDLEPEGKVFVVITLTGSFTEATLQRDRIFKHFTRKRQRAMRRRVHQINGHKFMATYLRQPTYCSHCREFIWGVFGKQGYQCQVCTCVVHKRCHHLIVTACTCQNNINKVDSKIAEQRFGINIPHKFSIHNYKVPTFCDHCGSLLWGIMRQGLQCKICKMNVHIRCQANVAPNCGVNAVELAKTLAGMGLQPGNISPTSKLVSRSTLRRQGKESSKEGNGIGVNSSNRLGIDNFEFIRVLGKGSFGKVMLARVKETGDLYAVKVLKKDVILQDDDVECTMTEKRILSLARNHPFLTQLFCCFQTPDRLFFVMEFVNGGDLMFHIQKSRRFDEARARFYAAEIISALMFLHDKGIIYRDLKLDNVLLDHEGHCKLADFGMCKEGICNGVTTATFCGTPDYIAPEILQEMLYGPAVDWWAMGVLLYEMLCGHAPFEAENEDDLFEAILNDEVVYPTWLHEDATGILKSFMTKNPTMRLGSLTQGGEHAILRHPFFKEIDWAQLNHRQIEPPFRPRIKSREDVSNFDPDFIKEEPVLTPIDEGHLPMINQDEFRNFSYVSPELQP
Mast/stem cell growth factor receptor Kit (Homo sapiens), sequence (P10721 whole entry, the tested form may be a part): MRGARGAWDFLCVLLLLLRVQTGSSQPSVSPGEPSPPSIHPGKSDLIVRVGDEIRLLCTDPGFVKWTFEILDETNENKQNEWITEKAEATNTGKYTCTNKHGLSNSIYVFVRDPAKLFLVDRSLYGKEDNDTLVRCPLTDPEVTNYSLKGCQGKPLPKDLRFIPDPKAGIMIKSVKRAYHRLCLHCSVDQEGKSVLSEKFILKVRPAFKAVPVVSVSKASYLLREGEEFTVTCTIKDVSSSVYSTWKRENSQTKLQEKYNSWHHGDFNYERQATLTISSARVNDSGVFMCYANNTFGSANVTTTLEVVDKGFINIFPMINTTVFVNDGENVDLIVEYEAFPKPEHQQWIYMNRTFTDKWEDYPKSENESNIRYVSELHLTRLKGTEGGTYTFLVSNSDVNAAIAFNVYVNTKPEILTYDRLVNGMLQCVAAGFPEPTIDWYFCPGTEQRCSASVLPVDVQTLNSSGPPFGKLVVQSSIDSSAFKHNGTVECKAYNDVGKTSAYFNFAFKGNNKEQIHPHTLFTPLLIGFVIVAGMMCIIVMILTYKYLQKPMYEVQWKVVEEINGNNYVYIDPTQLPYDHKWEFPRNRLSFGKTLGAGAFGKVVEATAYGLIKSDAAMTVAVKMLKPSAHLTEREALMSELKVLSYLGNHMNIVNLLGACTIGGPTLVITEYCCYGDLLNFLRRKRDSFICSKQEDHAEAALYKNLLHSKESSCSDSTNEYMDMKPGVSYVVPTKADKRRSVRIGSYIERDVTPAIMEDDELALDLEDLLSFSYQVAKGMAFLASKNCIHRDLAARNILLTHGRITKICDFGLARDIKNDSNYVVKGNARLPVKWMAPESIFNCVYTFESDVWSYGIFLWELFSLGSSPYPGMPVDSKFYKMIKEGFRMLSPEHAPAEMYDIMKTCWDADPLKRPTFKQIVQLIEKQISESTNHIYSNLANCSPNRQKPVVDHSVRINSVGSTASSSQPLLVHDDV
Phosphatidylinositol 4,5-bisphosphate 3-kinase catalytic subunit alpha isoform (Homo sapiens), P42336 [E545K], sequence (P42336 whole entry E545K, the tested form may be a part, canonical isoform): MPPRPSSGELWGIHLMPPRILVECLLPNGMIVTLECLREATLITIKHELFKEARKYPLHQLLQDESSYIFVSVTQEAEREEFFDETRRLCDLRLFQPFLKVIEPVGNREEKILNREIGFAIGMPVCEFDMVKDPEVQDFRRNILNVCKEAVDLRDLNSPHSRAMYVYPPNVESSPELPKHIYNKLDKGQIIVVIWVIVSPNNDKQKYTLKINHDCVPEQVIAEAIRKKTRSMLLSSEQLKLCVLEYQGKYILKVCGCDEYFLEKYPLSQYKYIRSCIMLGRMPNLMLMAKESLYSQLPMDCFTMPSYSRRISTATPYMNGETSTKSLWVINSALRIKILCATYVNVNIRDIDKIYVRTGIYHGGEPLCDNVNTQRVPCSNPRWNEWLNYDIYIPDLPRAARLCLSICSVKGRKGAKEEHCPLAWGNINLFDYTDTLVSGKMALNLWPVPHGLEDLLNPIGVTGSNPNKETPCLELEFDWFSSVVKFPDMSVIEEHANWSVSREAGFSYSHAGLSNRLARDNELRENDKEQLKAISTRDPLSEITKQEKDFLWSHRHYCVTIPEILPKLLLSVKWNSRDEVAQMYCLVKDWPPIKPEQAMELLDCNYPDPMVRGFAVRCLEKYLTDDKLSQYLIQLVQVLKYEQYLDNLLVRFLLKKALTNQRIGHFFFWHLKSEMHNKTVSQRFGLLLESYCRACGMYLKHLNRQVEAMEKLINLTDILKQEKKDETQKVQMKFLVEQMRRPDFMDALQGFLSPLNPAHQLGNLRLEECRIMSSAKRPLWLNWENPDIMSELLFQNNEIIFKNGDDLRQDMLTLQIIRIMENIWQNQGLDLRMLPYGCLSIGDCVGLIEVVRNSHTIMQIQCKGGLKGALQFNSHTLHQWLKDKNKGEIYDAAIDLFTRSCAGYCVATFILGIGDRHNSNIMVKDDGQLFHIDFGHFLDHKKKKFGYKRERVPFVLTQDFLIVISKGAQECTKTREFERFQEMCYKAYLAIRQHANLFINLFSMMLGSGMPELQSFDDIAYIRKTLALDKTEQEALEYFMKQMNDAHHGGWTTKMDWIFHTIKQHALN
Tyrosine-protein kinase Lck (Homo sapiens), sequence (P06239 2-509 limits assumed): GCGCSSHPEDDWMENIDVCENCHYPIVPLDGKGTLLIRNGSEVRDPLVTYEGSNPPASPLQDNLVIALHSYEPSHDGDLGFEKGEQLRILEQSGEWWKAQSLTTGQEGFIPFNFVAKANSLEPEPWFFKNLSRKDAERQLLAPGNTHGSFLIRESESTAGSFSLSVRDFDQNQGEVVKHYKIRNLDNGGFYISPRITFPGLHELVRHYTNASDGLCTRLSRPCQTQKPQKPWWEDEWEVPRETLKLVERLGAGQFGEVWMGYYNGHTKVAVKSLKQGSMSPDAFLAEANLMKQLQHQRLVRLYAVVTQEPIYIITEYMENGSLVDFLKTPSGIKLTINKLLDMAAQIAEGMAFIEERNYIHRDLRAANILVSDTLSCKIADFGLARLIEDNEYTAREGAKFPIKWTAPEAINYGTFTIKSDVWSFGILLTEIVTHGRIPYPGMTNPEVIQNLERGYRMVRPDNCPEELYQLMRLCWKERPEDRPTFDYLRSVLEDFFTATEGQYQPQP
Myosin-IIIb (Homo sapiens), sequence (Q8WXR4 whole entry, the tested form may be a part): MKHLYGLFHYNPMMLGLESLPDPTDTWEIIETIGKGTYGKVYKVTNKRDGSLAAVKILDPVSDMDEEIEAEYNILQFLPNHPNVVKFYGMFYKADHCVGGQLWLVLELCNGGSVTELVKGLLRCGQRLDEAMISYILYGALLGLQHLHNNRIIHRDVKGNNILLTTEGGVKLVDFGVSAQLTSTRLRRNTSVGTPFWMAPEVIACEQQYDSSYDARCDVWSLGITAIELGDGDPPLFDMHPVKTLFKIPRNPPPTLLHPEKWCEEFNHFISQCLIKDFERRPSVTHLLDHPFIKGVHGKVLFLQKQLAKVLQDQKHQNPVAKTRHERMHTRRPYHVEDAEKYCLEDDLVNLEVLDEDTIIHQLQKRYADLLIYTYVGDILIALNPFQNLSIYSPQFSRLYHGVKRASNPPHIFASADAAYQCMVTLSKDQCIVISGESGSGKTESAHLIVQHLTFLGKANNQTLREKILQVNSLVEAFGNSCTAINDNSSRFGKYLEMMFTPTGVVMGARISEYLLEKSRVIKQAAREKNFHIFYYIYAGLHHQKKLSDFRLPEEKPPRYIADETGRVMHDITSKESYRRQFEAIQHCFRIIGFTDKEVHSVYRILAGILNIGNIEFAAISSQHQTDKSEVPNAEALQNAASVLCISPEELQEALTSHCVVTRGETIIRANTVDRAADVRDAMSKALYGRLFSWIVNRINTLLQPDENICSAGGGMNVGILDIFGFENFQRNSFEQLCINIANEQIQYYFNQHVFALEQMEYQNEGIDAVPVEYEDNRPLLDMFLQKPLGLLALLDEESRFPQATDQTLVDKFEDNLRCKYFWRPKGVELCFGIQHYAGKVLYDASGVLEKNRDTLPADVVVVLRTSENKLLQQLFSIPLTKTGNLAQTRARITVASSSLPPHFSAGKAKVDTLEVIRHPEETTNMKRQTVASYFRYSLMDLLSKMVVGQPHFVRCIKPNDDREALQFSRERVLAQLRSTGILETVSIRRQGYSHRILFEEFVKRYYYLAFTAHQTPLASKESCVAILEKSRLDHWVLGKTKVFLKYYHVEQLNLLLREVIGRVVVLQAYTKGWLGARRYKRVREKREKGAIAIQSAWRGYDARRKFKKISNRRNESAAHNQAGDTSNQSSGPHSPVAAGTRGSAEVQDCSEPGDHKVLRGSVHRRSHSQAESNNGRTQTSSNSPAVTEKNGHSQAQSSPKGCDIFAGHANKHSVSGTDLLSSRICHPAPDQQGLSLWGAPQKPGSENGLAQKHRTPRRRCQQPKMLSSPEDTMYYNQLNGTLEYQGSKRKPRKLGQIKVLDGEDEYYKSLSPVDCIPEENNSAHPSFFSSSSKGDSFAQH

Compound `COCCN[C@H]1CC[C@H](Nc2cc(-c3csc(NCC4(C#N)CCOCC4)n3)c(Cl)cn2)CC1` has a GI50 (MV4-11) of 12 nM, a GI50 (MOLM-13) of 12 nM and an AUC(0-inf) [1] of 1990 ng·h/mL. The AUC (Canis familiaris) was 16735.55 ng·h/mL, the Activity [2] was 100% and the Activity [3] was 90%. The Activity [4] was 94%, the Activity [5] was 100% and the Activity [6] was 68%. It also gave an Activity [7] of 94%, an Activity [8] of 81% and an Activity [9] of 82%. For the same compound, the Activity [10] was 87%, the Activity [11] was 32% and the Activity [12] was 100%. The Activity [13] was 100%, the Activity [14] was 98% and the Activity [15] was 100%. The Activity [16] was 66% and the Activity [17] was 93%.
